ChEMBL document CHEMBL3351811, “Synthesis of heteroaryl/aryl kojic acid conjugates as stimulators of glucose uptake by GLUT4 translocation” (Eur J Med Chem, 2014)
Activity calls are given as the source filed them. The rule behind the calls is not given here.

Tests used:
Assay type in all cases: cell-based
[1] = target: T1, Solute carrier family 2, facilitated glucose transporter member 4 (Rattus norvegicus) (UniProt P19357); test: Stimulation of rat GLUT4-mediated glucose uptake in rat L6 cells expressing myc-tagged GLUT4 at 10 uM incubated for 16 hrs by scintillation counting based 2-[3H]DG uptake assay
T1 sequence (whole entry): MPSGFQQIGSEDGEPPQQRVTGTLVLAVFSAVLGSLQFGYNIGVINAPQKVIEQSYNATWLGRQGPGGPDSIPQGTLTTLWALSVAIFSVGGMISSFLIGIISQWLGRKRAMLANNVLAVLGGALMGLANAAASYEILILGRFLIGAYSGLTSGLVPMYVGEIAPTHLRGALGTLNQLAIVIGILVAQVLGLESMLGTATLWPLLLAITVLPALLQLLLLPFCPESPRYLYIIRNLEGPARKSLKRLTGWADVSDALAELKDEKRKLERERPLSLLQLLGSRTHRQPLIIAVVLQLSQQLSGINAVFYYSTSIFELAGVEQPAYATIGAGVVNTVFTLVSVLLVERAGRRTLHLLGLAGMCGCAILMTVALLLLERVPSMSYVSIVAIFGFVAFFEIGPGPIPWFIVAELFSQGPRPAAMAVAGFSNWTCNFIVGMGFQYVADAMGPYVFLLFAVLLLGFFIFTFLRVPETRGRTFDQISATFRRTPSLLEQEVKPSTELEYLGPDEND
Procedure, shortened: (§1)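 Differentiated L6-GLUT4myc myotubes (2% FBS, 6–7 days after seeding) exposed to compound for 16 h; insulin 100 nM as positive control. Uptake measured 5 min at room temperature in HEPES-buffered saline with 10 µM 2-DG (0.5 µCi/ml 2-[3H]DG), then lysis and scintillation counting. Cytochalasin B (25 µM) background subtracted. Duplicates normalized to total protein; percent stimulation versus control cells.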

L6 = test: Toxicity in rat L6 cells expressing myc-tagged rat GLUT4 assessed as inhibition of glucose uptake at 10 uM incubated for 16 hrs by scintillation counting based 2-[3H]DG uptake assay; settings: l6, 16 h; procedure, shortened: as §1
[2] = target: T1, Solute carrier family 2, facilitated glucose transporter member 4 (Rattus norvegicus); test: Stimulation of rat GLUT4-mediated glucose uptake in rat L6 cells expressing myc-tagged GLUT4 at 10 uM incubated for 16 hrs in presence of 1 uM PI3K inhibitor wortmannin by scintillation counting based 2-[3H]DG uptake assay
Procedure, shortened: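 Differentiated L6-GLUT4myc myotubes treated with compound at 10 µM, with wortmannin (1 µM) present for the final hour. Uptake then measured 5 min at room temperature in HEPES-buffered saline with 10 µM 2-DG (0.5 µCi/ml 2-[3H]DG), followed by lysis and scintillation counting. Cytochalasin B (25 µM) nonspecific uptake subtracted; duplicates normalized to protein, expressed versus control.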

[3] = target: T1, Solute carrier family 2, facilitated glucose transporter member 4 (Rattus norvegicus); test: Induction of rat GLUT4 translocation in rat L6 cells expressing myc-tagged GLUT4 incubated for 3 hrs by antibody-coupled colourimetric assay
Procedure, shortened: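 L6-GLUT4myc myotubes, non-permeabilized, treated 3 h with vehicle (DMSO), insulin 100 nM or compound at 5, 10, 25 µM. Fixed in 3% paraformaldehyde 30 min, glycine-quenched, milk-blocked, then anti-myc 1.0 µg/ml 1 h. HRP secondary with o-phenylenediamine read-out at OD 492 nm. Triplicates, three independent experiments; expressed as fold over unstimulated cells.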

[4] = target: T1, Solute carrier family 2, facilitated glucose transporter member 4 (Rattus norvegicus); test: Stimulation of rat GLUT4-mediated glucose uptake in rat L6 cells expressing myc-tagged GLUT4 incubated for 16 hrs by scintillation counting based 2-[3H]DG uptake assay; procedure, shortened: as §1

Compound | Activity [1] | Activity (L6) | fold change (FC) [1] | Activity [2] | Activity [3] | Activity [4]
CCCCCn1cc(C(c2ccccc2)c2oc(CO)cc(=O)c2O)c2ccccc21 (stereo not given) | inactive | Toxic | – | – | – | –
COc1ccc(OC)c(C(c2oc(CO)cc(=O)c2O)c2c[nH]c3ccccc23)c1 (stereo not given) | – | – | 1.21 | inactive | Dose-dependent effect | Dose-dependent effect
O=c1cc(CO)oc(C(c2ccccc2)c2csc3ccccc23)c1O (stereo not given) | inactive | – | – | – | – | –
Cn1cc(C(c2ccccc2)c2oc(CO)cc(=O)c2O)c2ccccc21 (stereo not given) | inactive | – | – | – | – | –
Cc1ccc(C(c2ccccc2)c2oc(CO)cc(=O)c2O)s1 (stereo not given) | – | – | 1.21 | inactive | Dose-dependent effect | –
O=c1cc(CO)oc(C(c2ccccc2)c2cn(Cc3ccccc3)c3ccccc23)c1O (stereo not given) | inactive | Toxic | – | – | – | –
CCCCC(c1oc(CO)cc(=O)c1O)c1c[nH]c2ccccc12 (stereo not given) | inactive | – | – | – | – | –
N#Cc1ccc2[nH]cc(C(c3ccccc3)c3oc(CO)cc(=O)c3O)c2c1 (stereo not given) | inactive | – | – | – | – | –
O=c1cc(CO)oc(C(c2ccc(F)cc2)c2c[nH]c3ccccc23)c1O (stereo not given) | inactive | Toxic | – | – | – | –
COc1cccc(C(c2oc(CO)cc(=O)c2O)c2c[nH]c3ccccc23)c1OC (stereo not given) | – | – | 1.25 | inactive | Dose-dependent effect | Dose-dependent effect
COc1ccc2[nH]cc(C(c3ccccc3)c3oc(CO)cc(=O)c3O)c2c1 (stereo not given) | – | – | 1.25 | inactive | Dose-dependent effect | Dose-dependent effect
COc1ccc(C(c2oc(CO)cc(=O)c2O)c2c[nH]c3ccccc23)cc1 (stereo not given) | inactive | Toxic | – | – | – | –
O=c1cc(CO)oc(C(c2ccccc2)c2c(-c3ccccc3)[nH]c3ccccc23)c1O (stereo not given) | inactive | Toxic | – | – | – | –
O=c1cc(CO)oc(C(c2ccccc2)c2c[nH]c3ccccc23)c1O (stereo not given) | inactive | Toxic | – | – | – | –
O=c1cc(CO)oc(C(Sc2ccccc2)c2ccccc2)c1O (stereo not given) | – | – | 1.33 | inactive | Dose-dependent effect | Dose-dependent effect
O=c1cc(CO)oc(C(c2ccc(Br)cc2)c2c[nH]c3ccccc23)c1O (stereo not given) | inactive | Toxic | – | – | – | –
O=c1cc(CO)oc(C(c2ccccc2)c2ccc(O)cc2)c1O (stereo not given) | – | – | 1.34 | inactive | Dose-dependent effect | –
O=c1cc(CO)oc(C(c2ccc3ccccc3c2)c2c[nH]c3ccccc23)c1O (stereo not given) | inactive | Toxic | – | – | – | –
COc1ccc(SC(c2ccccc2)c2oc(CO)cc(=O)c2O)cc1 (stereo not given) | – | – | 1.38 | inactive | Dose-dependent effect | Dose-dependent effect
CCCCCCCCC(c1oc(CO)cc(=O)c1O)c1c[nH]c2ccccc12 (stereo not given) | inactive | – | – | – | – | –
O=c1cc(CO)oc(C(c2ccccc2)c2ccc[nH]2)c1O (stereo not given) | inactive | – | – | – | – | –
O=c1cc(CO)oc(C(c2ccc(Cl)cc2)c2c[nH]c3ccccc23)c1O (stereo not given) | inactive | Toxic | – | – | – | –
